Measurements collected from several papers.
Compare with care: the assays were run in different laboratories.
Target: Tyrosine-protein kinase TXK (TXK, Homo sapiens, UniProt P42681)
Residues used in one study (P42681 1-527): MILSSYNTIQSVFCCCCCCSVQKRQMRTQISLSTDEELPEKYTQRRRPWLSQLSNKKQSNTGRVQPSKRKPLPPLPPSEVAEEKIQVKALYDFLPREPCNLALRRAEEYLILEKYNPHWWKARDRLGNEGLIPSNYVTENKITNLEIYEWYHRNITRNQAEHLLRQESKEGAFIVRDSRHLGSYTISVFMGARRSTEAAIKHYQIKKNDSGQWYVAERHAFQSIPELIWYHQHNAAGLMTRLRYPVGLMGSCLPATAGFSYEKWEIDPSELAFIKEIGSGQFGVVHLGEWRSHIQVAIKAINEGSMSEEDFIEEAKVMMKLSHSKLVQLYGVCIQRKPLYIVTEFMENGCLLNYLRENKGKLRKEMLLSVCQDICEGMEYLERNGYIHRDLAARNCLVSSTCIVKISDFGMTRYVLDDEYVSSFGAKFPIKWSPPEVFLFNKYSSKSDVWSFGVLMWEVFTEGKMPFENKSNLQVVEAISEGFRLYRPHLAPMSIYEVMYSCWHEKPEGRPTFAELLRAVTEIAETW

COc1ncccc1-c1cnn2ccc(N3CCN(C(=O)OC(C)C)CC3)nc12 — remaining binding (binding; competition with immobilised ligand; 1 µM): 74%
Cc1nn(C)cc1-c1nc2c(N3CCN(Cc4ccc(Cl)cc4)CC3)c(Cl)cnc2[nH]1 — remaining binding (binding; competition with immobilised ligand; 1 µM): 100%
Nc1ncc(-c2nc(N3CCOCC3)nc(N3CCOCC3)n2)c(C(F)F)n1 — remaining binding (binding; competition with immobilised ligand; 10 µM): 56%
Cn1cncc1[C@](O)(COc1ccc(C#N)cc1-c1ccc(OC(F)(F)F)cc1)c1ccc(C#N)cc1 — remaining binding (binding; competition with immobilised ligand; 1 µM): 87%
O=c1[nH]c2ccccc2n1C1CCN(Cc2ccc(-c3[nH]c4cc5ncnc5cc4nc3-c3ccccc3)cc2)CC1 — remaining activity (enzyme activity; 0.5 µM): 104%
N#CC1(c2ccccn2)CCN(Cc2cc(C(=O)O)c(=O)n3ccccc23)CC1 — remaining binding (binding; competition with immobilised ligand; 1 µM): 100%
COc1cc(Nc2ncc(F)c(Nc3ccc4c(n3)NC(=O)C(C)(C)O4)n2)cc(OC)c1OC — inhibition (binding; 10 µM): 90%
CC(C)(C)c1cc(C=C(C#N)C#N)cc(Br)c1O — remaining activity (enzyme activity; inhibitor; 0.5 µM): 108%
